Test results from ChEMBL document CHEMBL1148167, “Isolation of a dihydrobenzofuran lignan from South American dragon's blood (Croton spp.) as an inhibitor of cell proliferation” (J Nat Prod, 1993).
Active and inactive are the calls of the source. The calls are words filed in the database; no cut-off is given here.

Tests used:
HUVEC [1] = assay: Effect on HUVEC cells proliferation assessed as inhibition of [3H]thymidine incorporation at 1.9531 ug/ml after 90 hrs by liquid scintillation counting; assay type: functional; settings: Homo sapiens
Summary of the method: (§1)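 HUVEC seeded at 10×10^3 cells/well, washed after 6 h, then exposed 90 h to twofold dilutions in medium 199 with 2% human adult serum. Pulsed 6 h with 1 μCi [3H]thymidine, TCA-fixed, lysed in 0.1% SDS/0.2 N NaOH, scintillation counted. Incorporation per cell (cpm/cells counted) relative to untreated control gave % inhibition.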

HUVEC [2] = assay: Effect on HUVEC cells proliferation assessed as inhibition of [3H]thymidine incorporation at 0.9766 ug/ml after 90 hrs by liquid scintillation counting; assay type: functional; settings: Homo sapiens; summary of the method: as §1
HUVEC [3] = assay: Effect on HUVEC cells proliferation assessed as inhibition of [3H]thymidine incorporation at 0.4883 ug/ml after 90 hrs by liquid scintillation counting; assay type: functional; settings: Homo sapiens; summary of the method: as §1
HUVEC [4] = assay: Cytotoxicity against HUVEC cell at 250 ug/ml after 6 days; assay type: cell-based; settings: human, 144 h
Summary of the method: (§2)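 HUVEC (passage 2–4) seeded at 4×10^3 cells/well in medium 199 with 20% human adult serum; after 8 h washed twice, then exposed to medium 199 with 5% human adult serum ± sample. Samples were 0.5% stocks in 33% PEG 400, diluted into the medium. Growth was scored microscopically every other day for 6 days against 5% serum (negative) and 30% serum (positive) controls.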

HUVEC [5] = assay: Induction of HUVEC cell proliferation at 2.5 ug/ml after 6 days; assay type: functional, cell-based; settings: Homo sapiens; summary of the method: as §2
HUVEC [6] = assay: Effect on HUVEC cells proliferation assessed as viable cells at 250 ug/ml after 90 hrs relative to negative control; assay type: functional; settings: Homo sapiens, read-out: Activity
Summary of the method: (§3)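 HUVEC seeded at 10×10^3 cells/well in 20% serum medium. After 6 h, washed and exposed to twofold sample dilutions (250 down to 0.49 μg/ml) in medium 199 with 2% human adult serum for 90 h plus a 6 h thymidine pulse. Cells counted under an inverted microscope after TCA fixation, as % of untreated control.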

HUVEC [7] = assay: Effect on HUVEC cells proliferation assessed as [3H]thymidine incorporation at 7.8125 ug/ml after 90 hrs by liquid scintillation counting relative to negative control; assay type: functional, Homo sapiens
Summary of the method: (§4)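 HUVEC seeded at 10×10^3 cells/well in medium 199 with 20% human adult serum. After 6 h, washed, then given twofold sample dilutions in medium 199 with 2% human adult serum, 37°, 5% CO2, 90 h. Then 1 μCi [3H]thymidine/well for 6 h. TCA-fixed, DNA solubilized in SDS/NaOH at 60° for 2 h, scintillation counted. cpm/cell expressed as % of untreated control.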

HUVEC [8] = assay: Effect on HUVEC cells proliferation assessed as viable cells at 125 ug/ml after 90 hrs relative to negative control; assay type: functional; settings: Homo sapiens, read-out: Activity; summary of the method: as §3
HUVEC [9] = assay: Effect on HUVEC cells proliferation assessed as viable cells at 62.5 ug/ml after 90 hrs relative to negative control; assay type: functional; settings: Homo sapiens, read-out: Activity; summary of the method: as §3
HUVEC [10] = assay: Effect on HUVEC cells proliferation assessed as viable cells at 31.25 ug/ml after 90 hrs relative to negative control; assay type: functional; settings: Homo sapiens, read-out: Activity; summary of the method: as §3
HUVEC [11] = assay: Effect on HUVEC cells proliferation assessed as viable cells at 15.625 ug/ml after 90 hrs relative to negative control; assay type: functional; settings: Homo sapiens, read-out: Activity; summary of the method: as §3
HUVEC [12] = assay: Effect on HUVEC cells proliferation assessed as viable cells at 7.8125 ug/ml after 90 hrs relative to negative control; assay type: functional; settings: Homo sapiens, read-out: Activity; summary of the method: as §3
HUVEC [13] = assay: Effect on HUVEC cells proliferation assessed as viable cells at 3.9062 ug/ml after 90 hrs relative to negative control; assay type: functional; settings: Homo sapiens, read-out: Activity; summary of the method: as §3
HUVEC [14] = assay: Effect on HUVEC cells proliferation assessed as viable cells at 1.9531 ug/ml after 90 hrs relative to negative control; assay type: functional; settings: Homo sapiens, read-out: Activity; summary of the method: as §3
HUVEC [15] = assay: Effect on HUVEC cells proliferation assessed as viable cells at 0.9766 ug/ml after 90 hrs relative to negative control; assay type: functional; settings: Homo sapiens, read-out: Activity; summary of the method: as §3
HUVEC [16] = assay: Effect on HUVEC cells proliferation assessed as viable cells at 0.4883 ug/ml after 90 hrs relative to negative control; assay type: functional; settings: Homo sapiens, read-out: Activity; summary of the method: as §3
HUVEC [17] = assay: Effect on HUVEC cells proliferation assessed as [3H]thymidine incorporation at 125 ug/ml after 90 hrs by liquid scintillation counting relative to negative control; assay type: functional, Homo sapiens; summary of the method: as §4
HUVEC [18] = assay: Effect on HUVEC cells proliferation assessed as [3H]thymidine incorporation at 62.5 ug/ml after 90 hrs by liquid scintillation counting relative to negative control; assay type: functional, Homo sapiens; summary of the method: as §4
HUVEC [19] = assay: Effect on HUVEC cells proliferation assessed as [3H]thymidine incorporation at 31.25 ug/ml after 90 hrs by liquid scintillation counting relative to negative control; assay type: functional, Homo sapiens; summary of the method: as §4
HUVEC [20] = assay: Effect on HUVEC cells proliferation assessed as [3H]thymidine incorporation at 15.625 ug/ml after 90 hrs by liquid scintillation counting relative to negative control; assay type: functional, Homo sapiens; summary of the method: as §4
HUVEC [21] = assay: Effect on HUVEC cells proliferation assessed as [3H]thymidine incorporation at 3.9062 ug/ml after 90 hrs by liquid scintillation counting relative to negative control; assay type: functional, Homo sapiens; summary of the method: as §4
HUVEC [22] = assay: Effect on HUVEC cells proliferation assessed as [3H]thymidine incorporation at 1.9531 ug/ml after 90 hrs by liquid scintillation counting relative to negative control; assay type: functional, Homo sapiens; summary of the method: as §4
HUVEC [23] = assay: Effect on HUVEC cells proliferation assessed as [3H]thymidine incorporation at 0.9766 ug/ml after 90 hrs by liquid scintillation counting relative to negative control; assay type: functional, Homo sapiens; summary of the method: as §4
HUVEC [24] = assay: Effect on HUVEC cells proliferation assessed as [3H]thymidine incorporation at 0.4883 ug/ml after 90 hrs by liquid scintillation counting relative to negative control; assay type: functional, Homo sapiens; summary of the method: as §4
HUVEC [25] = assay: Effect on HUVEC cells proliferation assessed as inhibition of [3H]thymidine incorporation at 125 ug/ml after 90 hrs by liquid scintillation counting; assay type: functional; settings: Homo sapiens; summary of the method: as §1
HUVEC [26] = assay: Effect on HUVEC cells proliferation assessed as inhibition of [3H]thymidine incorporation at 62.5 ug/ml after 90 hrs by liquid scintillation counting; assay type: functional; settings: Homo sapiens; summary of the method: as §1
HUVEC [27] = assay: Effect on HUVEC cells proliferation assessed as inhibition of [3H]thymidine incorporation at 31.25 ug/ml after 90 hrs by liquid scintillation counting; assay type: functional; settings: Homo sapiens; summary of the method: as §1
HUVEC [28] = assay: Effect on HUVEC cells proliferation assessed as inhibition of [3H]thymidine incorporation at 15.625 ug/ml after 90 hrs by liquid scintillation counting; assay type: functional; settings: Homo sapiens; summary of the method: as §1
HUVEC [29] = assay: Effect on HUVEC cells proliferation assessed as inhibition of [3H]thymidine incorporation at 7.8125 ug/ml after 90 hrs by liquid scintillation counting; assay type: functional; settings: Homo sapiens; summary of the method: as §1
HUVEC [30] = assay: Effect on HUVEC cells proliferation assessed as inhibition of [3H]thymidine incorporation at 3.9062 ug/ml after 90 hrs by liquid scintillation counting; assay type: functional; settings: Homo sapiens; summary of the method: as §1
HUVEC [31] = assay: Cytotoxicity against HUVEC cell at 25 ug/ml after 6 days; assay type: cell-based; settings: human, 144 h
Summary of the method: (§5)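 HUVEC (passages 2–4) seeded at 4×10^3 cells/well in medium 199 with 20% human adult serum, washed after 8 h, then given medium 199 with 5% human adult serum ± sample (from 0.5% stocks in PEG 400 33%). Growth was scored microscopically every other day for 6 days against 5% serum (negative) and 30% serum (positive) controls, with toxicity graded.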

HUVEC [32] = assay: Cytotoxicity against HUVEC cell at 5 ug/ml after 6 days; assay type: cell-based; settings: human, 144 h; summary of the method: as §5
HUVEC [33] = assay: Cytotoxicity against HUVEC cell at 2.5 ug/ml after 6 days; assay type: cell-based; settings: human, 144 h; summary of the method: as §5
HUVEC [34] = assay: Induction of HUVEC cell proliferation at 0.25 ug/ml after 6 days; assay type: functional, cell-based; settings: Homo sapiens; summary of the method: as §2
HUVEC [35] = assay: Induction of HUVEC cell proliferation at 50 ug/ml after 6 days; assay type: functional, cell-based; settings: Homo sapiens; summary of the method: as §2

COc1ccc([C@H]2Oc3c(OC)cc(CCCO)cc3[C@@H]2CO)cc1OC
inhibition at 1.9531 µg/mL (HUVEC [1]): 48% | inhibition at 0.9766 µg/mL (HUVEC [2]): 32% | inhibition at 0.4883 µg/mL (HUVEC [3]): -1% | Activity (HUVEC [4]): Toxic | Activity (HUVEC [5]): inactive | viability at 250 µg/mL (HUVEC [6]): 0% | Activity (HUVEC [7]): 21% | viability at 125 µg/mL (HUVEC [8]): 46% | viability at 62.5 µg/mL (HUVEC [9]): 231% | viability at 31.25 µg/mL (HUVEC [10]): 185% | viability at 15.625 µg/mL (HUVEC [11]): 169% | viability at 7.8125 µg/mL (HUVEC [12]): 123% | viability at 3.9062 µg/mL (HUVEC [13]): 123% | viability at 1.9531 µg/mL (HUVEC [14]): 123% | viability at 0.9766 µg/mL (HUVEC [15]): 108% | viability at 0.4883 µg/mL (HUVEC [16]): 108% | Activity (HUVEC [17]): 3% | Activity (HUVEC [18]): 2% | Activity (HUVEC [19]): 7% | Activity (HUVEC [20]): 13% | Activity (HUVEC [21]): 29% | Activity (HUVEC [22]): 52% | Activity (HUVEC [23]): 68% | Activity (HUVEC [24]): 101% | inhibition at 125 µg/mL (HUVEC [25]): 97% | inhibition at 62.5 µg/mL (HUVEC [26]): 98% | inhibition at 31.25 µg/mL (HUVEC [27]): 93% | inhibition at 15.625 µg/mL (HUVEC [28]): 87% | inhibition at 7.8125 µg/mL (HUVEC [29]): 79% | inhibition at 3.9062 µg/mL (HUVEC [30]): 71%

COc1ccc2c(=O)oc3c(OC)cc(CCN(C)C)c4c(=O)oc1c2c34 [TASPINE]
Activity (HUVEC [31]): Toxic | Activity (HUVEC [32]): Toxic | Activity (HUVEC [33]): Toxic | Activity (HUVEC [34]): inactive

COc1ccc([C@H]2Oc3c(O)cc(CCCO)cc3[C@@H]2CO)cc1OC
Activity (HUVEC [4]): Toxic | Activity (HUVEC [35]): inactive
